Assay results reported in ChEMBL document CHEMBL1127602, “Synthesis and tissue biodistribution of [omega-11C]palmitic acid. A novel PET imaging agent for cardiac fatty acid metabolism” (J Med Chem, 1994).
Several values for one entry are separate records, joined by “and”; a condition that tells them apart may be missing. Equal values may be shown once.

Legend:
[1] = tested on: Rattus norvegicus; assay: Biodistribution in rat lung after 10 min of intravenous injection at a dose of […]; format: ADME, organism-based; details: in vivo
How it was run: (§1)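 Female Sprague–Dawley rats (140–160 g, four per time point), fed ad lib, ether-anesthetized just before injection. Radiotracer bound to human serum albumin in ethanol–saline, given by femoral vein (≈50 μCi/rat). Rats sacrificed at 5, 10, 15, 30 or 60 min. Tissues excised and weighed, activity measured by γ-counting, expressed as %ID/g.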

[2] = tested on: Rattus norvegicus; assay: Biodistribution in rat lung after 30 min of intravenous injection at a dose of […]; format: ADME, organism-based; details: in vivo, 0.5 h; how it was run: as §1
[3] = tested on: Rattus norvegicus; assay: Biodistribution in rat lung after 1 hr of intravenous injection at a dose of […]; format: ADME, organism-based; details: in vivo; how it was run: as §1
[4] = tested on: Rattus norvegicus; assay: Biodistribution in rat heart after 15 min of intravenous injection at a dose of […]; format: ADME, organism-based; details: in vivo, 0.25 h; how it was run: as §1
[5] = tested on: Rattus norvegicus; assay: Biodistribution in rat heart after 5 min of intravenous injection at a dose of […]; format: ADME, organism-based; details: in vivo; how it was run: as §1
[6] = tested on: Rattus norvegicus; assay: Biodistribution in rat muscle after 15 min of intravenous injection at a dose of […]; format: ADME, organism-based, Muscle tissue; details: in vivo, 0.25 h; how it was run: as §1
[7] = tested on: Rattus norvegicus; assay: Biodistribution in rat lung after 5 min of intravenous injection at a dose of […]; format: ADME, organism-based; details: in vivo; how it was run: as §1
[8] = tested on: Rattus norvegicus; assay: Biodistribution in rat heart after 10 min of intravenous injection at a dose of […]; format: ADME, organism-based; details: in vivo; how it was run: as §1
[9] = tested on: Rattus norvegicus; assay: Biodistribution in rat blood after 30 min of intravenous injection at a dose of […]; format: ADME, organism-based; details: in vivo, 0.5 h; how it was run: as §1
[10] = tested on: Rattus norvegicus; assay: Biodistribution in rat muscle after 1 hr of intravenous injection at a dose of […]; format: ADME, organism-based, Muscle tissue; details: in vivo; how it was run: as §1
[11] = tested on: Rattus norvegicus; assay: Biodistribution in rat liver after 30 min of intravenous injection at a dose of […]; format: ADME, organism-based; details: in vivo, 0.5 h; how it was run: as §1
[12] = tested on: Rattus norvegicus; assay: Biodistribution in rat blood after 5 min of intravenous injection at a dose of […]; format: ADME, organism-based; details: in vivo; how it was run: as §1
[13] = tested on: Rattus norvegicus; assay: Biodistribution in rat heart after 30 min of intravenous injection at a dose of […]; format: ADME, organism-based; details: in vivo, 0.5 h; how it was run: as §1
[14] = tested on: Rattus norvegicus; assay: Biodistribution in rat kidney after 15 min of intravenous injection at a dose of […]; format: ADME, organism-based; details: in vivo, 0.25 h; how it was run: as §1
[15] = tested on: Rattus norvegicus; assay: Biodistribution in rat kidney after 30 min of intravenous injection at a dose of […]; format: ADME, organism-based; details: in vivo, 0.5 h; how it was run: as §1
[16] = tested on: Rattus norvegicus; assay: Biodistribution in rat blood after 10 min of intravenous injection at a dose of […]; format: ADME, organism-based; details: in vivo; how it was run: as §1
[17] = tested on: Rattus norvegicus; assay: Biodistribution in rat liver after 1 hr of intravenous injection at a dose of […]; format: ADME, organism-based; details: in vivo; how it was run: as §1
[18] = tested on: Rattus norvegicus; assay: Biodistribution in rat kidney after 10 min of intravenous injection at a dose of […]; format: ADME, organism-based; details: in vivo; how it was run: as §1
[19] = tested on: Rattus norvegicus; assay: Biodistribution in rat kidney after 1 h of intravenous injection at a dose of […]; format: ADME, organism-based; details: in vivo; how it was run: as §1
[20] = tested on: Rattus norvegicus; assay: Biodistribution in rat heart after 1 hr of intravenous injection at a dose of […]; format: ADME, organism-based; details: in vivo; how it was run: as §1
[21] = tested on: Rattus norvegicus; assay: Biodistribution in rat muscle after 5 min of intravenous injection at a dose of […]; format: ADME, organism-based, Muscle tissue; details: in vivo; how it was run: as §1
[22] = tested on: Rattus norvegicus; assay: Biodistribution in rat liver after 5 min of intravenous injection at a dose of […]; format: ADME, organism-based; details: in vivo; how it was run: as §1
[23] = tested on: Rattus norvegicus; assay: Biodistribution in rat liver after 15 min of intravenous injection at a dose of […]; format: ADME, organism-based; details: in vivo, 0.25 h; how it was run: as §1
[24] = tested on: Rattus norvegicus; assay: Biodistribution in rat blood after 15 min of intravenous injection at a dose of […]; format: ADME, organism-based; details: in vivo, 0.25 h; how it was run: as §1
[25] = tested on: Rattus norvegicus; assay: Biodistribution in rat kidney after 5 min of intravenous injection at a dose of […]; format: ADME, organism-based; details: in vivo; how it was run: as §1
[26] = tested on: Rattus norvegicus; assay: Biodistribution in rat blood after 1 hr of intravenous injection at a dose of […]; format: ADME, organism-based; details: in vivo; how it was run: as §1
[27] = tested on: Rattus norvegicus; assay: Biodistribution in rat muscle after 30 min of intravenous injection at a dose of […]; format: ADME, organism-based, Muscle tissue; details: in vivo, 0.5 h; how it was run: as §1
[28] = tested on: Rattus norvegicus; assay: Biodistribution in rat lung after 15 min of intravenous injection at a dose of […]; format: ADME, organism-based; details: in vivo, 0.25 h; how it was run: as §1
[29] = tested on: Rattus norvegicus; assay: Biodistribution in rat liver after 10 min of intravenous injection at a dose of […]; format: ADME, organism-based; details: in vivo; how it was run: as §1
[30] = tested on: Rattus norvegicus; assay: Biodistribution in rat muscle after 10 min of intravenous injection at a dose of […]; format: ADME, organism-based, Muscle tissue; details: in vivo; how it was run: as §1

## CCCCCCCCCCCCCCCC(=O)O [PALMITIC ACID]
[1]
  ID/g: 1.427% and 1.272%
[2]
  ID/g: 1.423% and 1.173%
[3]
  ID/g: 1.154% and 1.08%
[4]
  ID/g: 0.981% and 1.011%
[5]
  ID/g: 1.675% and 0.996%
[6]
  ID/g: 0.221% and 0.166%
[7]
  ID/g: 1.353% and 0.945%
[8]
  ID/g: 1.372% and 1.08%
[9]
  ID/g: 0.43% and 0.329%
[10]
  ID/g: 0.237% and 0.194%
[11]
  ID/g: 8.25% and 5.62%
[12]
  ID/g: 0.25% and 0.116%
[13]
  ID/g: 1.813% and 0.941%
[14]
  ID/g: 1.105% and 1.184%
[15]
  ID/g: 1.28% and 1.301%
[16]
  ID/g: 0.171% and 0.13%
[17]
  ID/g: 6.944% and 4.853%
[18]
  ID/g: 1.184% and 1.343%
[19]
  ID/g: 1.166% and 1.238%
[20]
  ID/g: 1.159% and 0.792%
[21]
  ID/g: 0.197% and 0.183%
[22]
  ID/g: 8.189% and 5.94%
[23]
  ID/g: 8.195% and 6.252%
[24]
  ID/g: 0.31% and 0.373%
[25]
  ID/g: 1.154% and 0.994%
[26]
  ID/g: 0.237% and 0.157%
[27]
  ID/g: 0.222% and 0.198%
[28]
  ID/g: 1.165% and 1.246%
[29]
  ID/g: 8.38% and 8.36%
[30]
  ID/g: 0.198% and 0.179%
